Source: paper PMC5517787 (International Journal for Parasitology: Drugs and Drug …, 2017)
Values joined by “and” are separate entries in the source; they are usually repeats but may differ in a detail not shown here. Equal entries are not always repeated. Where two headings read alike, the source gives them in different places. Marks after values point to notes of the source that are not given here.

Legend:
[1] = system: adult female and male Brugia malayi; assay: Adult motility assay; type: cell-based; conditions: for IC50: Brugia malayi
T. muris L1s = assay: Whipworm L1 in vitro assay; type: cell-based, Trichuris muris
In short: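 Forty T. muris L1s per well in 100 μl RPMI-1640 with amphotericin B (12.5 μg/ml), penicillin (500 U/ml) and streptomycin (500 μg/ml). Test compound at 100 μM in duplicate; levamisole (100 μM) as positive control. Held 24 h at 37 °C, 5% CO2. Total L1s counted, then larvae stimulated with 100 μl hot water and motile L1s counted.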

[2] = system: microfilariae of Brugia malayi; assay: Microfilariae motility assay; type: cell-based; conditions: 72 h, read-out: motility IC50, B. malayi microfilariae
In short: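 Individual gravid B. malayi females in RPMI-1640 with gentamycin (10 μg/ml) and amphotericin B (2.5 μg/ml). Two-fold test-compound dilutions from 100 to 0.97 μM in duplicate; RPMI* with 1% DMSO as negative control. Incubated at 37 °C, 5% CO2. At 72 h, about 100 released microfilariae moved to 96-well plates and filmed for 30 s on the Worminator. Run three times; IC50 from a four-parameter variable-slope fit.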

[3] = system: Haemonchus contortus exsheathed third-stage larvae (xL3s); assay: Whole-organism xL3 motility assay; type: cell-based; conditions: for IC50: Haemonchus contortus
[4] = system: mammary epithelial cell line (MCF10A); assay: cells; type: cell-based; conditions: for IC50 / inhibition at 100 µM: Homo sapiens, MCF-10A; for IC50: 48 h, read-out: MCF10A cells IC50; for inhibition at 100 µM: read-out: MCF10A cells % inhibition at 100 μM; for Selectivity index (SI) H. contortus L4 (72 h) / Selectivity index (SI) H. contortus L4 development (7 days) / Selectivity index (SI) H. contortus xL3 (72 h): highest value of IC50 range; for selectivity index (SI) for parasitic larvae of H. contortus, range: range over xL3, L4 motility and L4 development
adult A. ceylanicum = assay: Adult hookworm in vitro assay; type: cell-based, Ancylostoma ceylanicum; conditions: for killing of adult A. ceylanicum: 50 μM, 72 h
In short: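 Adult worms taken from small intestines of hamsters orally infected with 150 A. ceylanicum L3s three weeks earlier. Three worms per well, 2 wells per compound, in HBSS with 10% foetal calf serum, amphotericin B (25 μg/ml), penicillin (100 U/ml) and streptomycin (100 μg/ml). Test compound at 50 μM; levamisole (50 μM) as positive control. Held 72 h at 37 °C, 5% CO2, then condition assessed microscopically.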

[5] = system: Haemonchus contortus fourth-stage larvae (L4s); assay: L4 motility assay; type: cell-based
[6] = system: microfilariae of Dirofilaria immitis; assay: microbe, parasite or virus in culture; type: cell-based; conditions: for IC50: Dirofilaria immitis, read-out: motility IC50, D. immitis microfilariae
[7] = system: microfilariae of Dirofilaria immitis; conditions: read-out: motility IC50, D. immitis microfilariae; cited from earlier work
[8] = system: adult female and male Brugia malayi; conditions: ref Storey et al., 2014, cited from earlier work
[9] = system: microfilariae of Brugia malayi; conditions: read-out: motility IC50, B. malayi microfilariae; ref Storey et al., 2014; cited from earlier work
[10] = 24 h, read-out: xL3 motility IC50
[11] = 48 h, read-out: xL3 motility IC50
[12] = 72 h, read-out: xL3 motility IC50
[13] = IC50 MCF10A / IC50 nematode, estimated IC50 range
[14] = 24 h, read-out: L4 motility IC50
[15] = 48 h, read-out: L4 motility IC50
[16] = 72 h, read-out: L4 motility IC50

Compound | IC50 [3, 10] | IC50 [3, 11] | IC50 [3, 12] | IC50 [4] | inhibition at 100 µM [4] | Selectivity index (SI) H. contortus L4 (72 h) ([4]; IC50 MCF10A / IC50 nematode) | Selectivity index (SI) H. contortus L4 development (7 days) ([4]; IC50 MCF10A / IC50 nematode) | Selectivity index (SI) H. contortus xL3 (72 h) ([4]; IC50 MCF10A / IC50 nematode) | selectivity index (SI) for parasitic larvae of H. contortus, range [4] | killing of adult A. ceylanicum (adult A. ceylanicum) | IC50 [5, 14] | IC50 [5, 15] | IC50 [5, 16] | IC50 [7] | also measured
O=C(Nc1ccc(Cl)cc1)N1CCCC1c1nc(-c2ccccc2)no1 (stereo not shown) [SN00797439, N-(4-chlorophenyl)-2-(3-phenyl-1,2,4-oxadiazol-5-yl)-1-pyrrolidinecarboxamide] | 3460 ± 820 nM | 10100 ± 2060 nM | 5930 ± 1380 nM | 50000 to 100000 nM | 6.2 ± 0.66% | 128.2 ^b | 9.1 | 16.9 | 9–128 | killed | 6250 to 12500 nM | 780 to 1500 nM | 310 to 780 nM |  | concentration at which movement of female and male adults ceased ([1]; 24 h): 100 µM; concentration at which movement of female and male adults ceased ([1]; 48 h): 50 µM; IC50 ([1]; 24 h, read-out: motility IC50, B. malayi adult female): 25000 to 50000 nM; IC50 ([1]; 24 h, read-out: motility IC50, B. malayi adult male): 25000 to 50000 nM; T. muris L1s dead (T. muris L1s; 100 μM, 24 h): > 90% and 90.1%; IC50 (T. muris L1s; Trichuris muris, read-out: IC50 on first-stage larvae of T. muris (abstract)): 3000 to 50000 nM; IC50 [2]: ~3000 nM; xL3 phenotype ([3]; 20 μM): “coiled” xL3 phenotype; reduction of xL3 motility ([3]; 20 μM, 72 h, primary and confirmatory screens): ≥ 70%; IC50 ([3]; read-out: xL3 IC50 (abstract summary)): 3460 to 5930 nM; Selectivity index (SI) D. immitis mff (48 h) [4]: 2 ^b; Selectivity index (SI) B. malayi adult females [4, 13]: 2 ^b; Selectivity index (SI) B. malayi adult males [4, 13]: 2 ^b; kill of adults of A. ceylanicum (abstract) (adult A. ceylanicum): > 90%; IC50 ([5]; read-out: L4 motility IC50 (abstract summary)): 310 to 12500 nM; concentration giving complete inhibition of microfilariae motility [6]: 100 µM; IC50 ([6]; 24 h): ~50000 nM; IC50 ([6]; 48 h): ~50000 nM
ivermectin |  |  |  |  |  |  |  |  |  |  |  |  |  | 43000 nM | 
c1ccc([C@H]2CN3CCSC3=N2)cc1 [levamisole, reference compound] |  |  |  |  |  |  |  |  |  | killed |  |  |  |  | killing of T. muris L1s (T. muris L1s; 100 μM, 24 h): killed
C[C@](C#N)(COc1cc(C#N)ccc1C(F)(F)F)NC(=O)c1ccc(SC(F)(F)F)cc1 [Monepantel, monepantel] | 480 ± 230 nM | 260 ± 150 nM | 160 ± 80 nM | 24900 ± 11800 nM | 0.1 ± 0.05% | 67.4 | 332.4 |  | 67–332 |  | 760 ± 290 nM | 340 ± 180 nM | 370 ± 320 nM |  | 
CO/N=C1\C[C@]2(C[C@@H]3C[C@@H](C/C=C(\C)C[C@@H](C)/C=C/C=C4\CO[C@@H]5[C@H](O)C(C)=C[C@@H](C(=O)O3)[C@]45O)O2)O[C@H](/C(C)=C/C(C)C)[C@H]1C [Moxidectin, moxidectin] | 190 ± 30 nM | 970 ± 840 nM | 80 ± 40 nM | < 6000 nM | 0.05 ± 0.01% | 300 | 1.7 | 75 | 2 to 300 |  | 70 ± 40 nM | 50 ± 20 nM | 20 ± 10 nM | 9300 nM | comparison value for motility of adult B. malayi ([8]; 24 h): 1.3 µM; comparison value for motility of adult B. malayi ([8]; 48 h): 2.9 µM; IC50 [9]: ~6000 nM
